# Active and inactive are the calls of the source. No cut-off for these calls is given here. Starred links: 1 amine or outer side, 2 acyl side, 3 side chain; linkers in the order of their positions; H or OH if unused. Positions of bridges follow the written chain, without caps; N, C: chain ends. Non-standard residues stand in square brackets, D forms with d. Residues, ends and D or L forms follow the SMILES beside them. X2 = CCC(CC)(CC(=O)[*:1])S[*:2]; X1 = CC(C)(CC(=O)[*:1])S[*:2]; Mpa = O=C(O)CCS
# Legend:
# [1] = tested on: Rattus norvegicus; experiment: Antidiuretic activity in Brattleboro rat hereditary hypothalamic diabetes insipidus model at 100 ug/kg, sc measured over 1.7 hrs; format: functional, organism-based; settings: Urine
# Procedure, shortened: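 Single subcutaneous injection into Brattleboro rats with hereditary hypothalamic diabetes insipidus. The value recorded is the duration, in hours, for which diuresis was inhibited (antidiuresis) after dosing.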
# [2] = Oxytocic activity in Sherman albino rat uterus assessed as contraction; format: functional
# [3] = tested on: Rattus norvegicus; experiment: Ratio of dPVDAVP to compound for antidiuretic activity in sc dosed Brattleboro rat hereditary hypothalamic diabetes insipidus model
# [4] = tested on: Rattus norvegicus; experiment: Antidiuretic activity in sc dosed Brattleboro rat hereditary hypothalamic diabetes insipidus model measured over 6 hrs; format: functional, Urine
# Procedure, shortened: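 Brattleboro rats with hereditary hypothalamic diabetes insipidus received a single sc injection of 100 ng/kg. Inhibition of diuresis was followed over time to record its duration.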
# [5] = tested on: Rattus norvegicus; experiment: Antivasopressor activity in iv dosed phenoxybenzamine-treated rat assessed as inhibition of lysine-vasopressin-induced vasopressor response; format: functional, organism-based; settings: read-out: pA2 (converted)
# Procedure, shortened: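 Urethane-anesthetized, phenoxybenzamine-treated rats as in the standard rat vasopressor assay. The antagonist was given iv immediately before iv injection of agonist standard, with LVP as agonist. pA2 is the −log molar antagonist concentration halving the effect of a doubled agonist dose. Peptide was assumed uniformly distributed in blood volume. pA2 was computed per assay group and reported as mean ± SE.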
# [6] = Antioxytocic activity in Sherman albino rat uterus assessed as inhibition of oxytocin-induced contraction; format: functional, tissue-based
# Procedure, shortened: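 Isolated rat uterus in magnesium-free van Dyke-Hastings solution. The antagonist was added to the bath immediately before injection of agonist (USP Posterior Pituitary Reference Standard). pA2 was calculated per Schild as the −log molar antagonist concentration reducing the response to 2X units of agonist to that of X units. A pA2 was computed per assay group and reported as mean ± SE.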
# [7] = tested on: Rattus norvegicus; experiment: Antidiuretic antagonist activity in sc dosed Brattleboro rat hereditary hypothalamic diabetes insipidus model; format: functional, organism-based; settings: Urine
# [8] = tested on: Rattus norvegicus; experiment: Antivasopressor activity in phenoxybenzamine-treated rat assessed as inhibition of arginine-vasopressin-induced vasopressor response at 10 ug/kg, iv measured for >= 2.5 hrs; format: functional, organism-based
# Procedure, shortened: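 Rats received a single iv injection of 10 μg/kg antagonist. Vasopressor responses to AVP challenges of 10-40 mU/kg (about 25-100 ng/kg) were then followed. The duration of inhibition was recorded as an average period.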
# [9] = species: Rattus norvegicus; experiment: Antivasopressor activity in phenoxybenzamine-treated rat assessed as inhibition of norepinephrine-induced vasopressor response; format: functional, organism-based
# [10] = tested on: Rattus norvegicus; experiment: Antidiuretic activity in sc dosed Brattleboro rat hereditary hypothalamic diabetes insipidus model; format: functional, organism-based; settings: Urine
# [11] = species: Rattus norvegicus; experiment: Antivasopressor activity in phenoxybenzamine-treated rat assessed as inhibition of angiotensin 2-induced vasopressor response; format: functional, organism-based
compound,measurement,setting,value
N=C(N)NCCC[C@H](NC(=O)[C@@H]1CCCN1C(=O)[C@@H]1CSSC[C@H](N)C(=O)N[C@@H](Cc2ccc(O)cc2)C(=O)N[C@@H](Cc2ccccc2)C(=O)N[C@@H](CCC(N)=O)C(=O)N[C@@H](CC(N)=O)C(=O)N1)C(=O)NCC(N)=O,Activity,[1],Active
CC(C)[C@@H]1NC(=O)[C@H](Cc2ccccc2)NC(=O)[C@H](Cc2ccc(O)cc2)NC(=O)CCSSC[C@@H](C(=O)N2CCC[C@H]2C(=O)N[C@H](CCCNC(=N)N)C(=O)NCC(N)=O)NC(=O)[C@H](CC(N)=O)NC1=O ([Mpa]YFVNCP[dR]G-NH2; disulfide 1-6),Activity,[2],8 U/mg
same,Ratio,[3],10
same,Activity,[4],1230 U/mg
CCC1(CC)CC(=O)N[C@@H](Cc2ccc(O)cc2)C(=O)N[C@@H](Cc2ccccc2)C(=O)N[C@@H](CCC(N)=O)C(=O)N[C@@H](CC(N)=O)C(=O)N[C@H](C(=O)N2CCC[C@H]2C(=O)N[C@@H](CCCCN)C(=O)NCC(N)=O)CSS1 (YFQNCPKG-NH2; linker N-5 via X2),Kb,[5],70.8 nM
same,pA2,[6],6.84
CC(C)[C@@H]1NC(=O)[C@H](Cc2ccccc2)NC(=O)[C@H](Cc2ccc(O)cc2)NC(=O)CC(C)(C)SSC[C@@H](C(=O)N2CCC[C@H]2C(=O)N[C@H](CCCNC(=N)N)C(=O)NCC(N)=O)NC(=O)[C@H](CC(N)=O)NC1=O (YFVNCP[dR]G-NH2; linker N-5 via X1),Activity,[7],inactive
same,pA2,[6],7.23
same,inhibition,[8],Active
same,inhibition,[9],inactive
same,Activity,[10],Active
same,Activity,[4],123 U/mg
same,inhibition,[11],inactive

# Reference: ChEMBL document CHEMBL3272240, “[1-deaminopenicillamine,4-valine]-8-D-arginine-vasopressin, a highly potent inhibitor of the vasopressor response to arginine-vasopressin” (J Med Chem, 1977)
